# Results: ChEMBL document CHEMBL1137015, “Improved, selective, human intestinal carboxylesterase inhibitors designed to modulate 7-ethyl-10-[4-(1-piperidino)-1-piperidino]carbonyloxycamptothecin (Irinotecan; CPT-11) toxicity” (J Med Chem, 2009)
# Calls of active or inactive are those of the source.
# Experiments:
# [1] = target: Cholinesterase (Homo sapiens) (UniProt P06276); experiment: Inhibition of human BchE using butyrylthiocholine as substrate by spectrophotometric multiwell plate assay
# Liver carboxylesterase 1 = target: T1, Liver carboxylesterase 1 (Homo sapiens, UniProt P23141); experiment: Inhibition of human liver CE1-mediated O-nitrophenyl acetate hydrolysis by spectrophotometry
# T1 sequence (P23141 whole entry): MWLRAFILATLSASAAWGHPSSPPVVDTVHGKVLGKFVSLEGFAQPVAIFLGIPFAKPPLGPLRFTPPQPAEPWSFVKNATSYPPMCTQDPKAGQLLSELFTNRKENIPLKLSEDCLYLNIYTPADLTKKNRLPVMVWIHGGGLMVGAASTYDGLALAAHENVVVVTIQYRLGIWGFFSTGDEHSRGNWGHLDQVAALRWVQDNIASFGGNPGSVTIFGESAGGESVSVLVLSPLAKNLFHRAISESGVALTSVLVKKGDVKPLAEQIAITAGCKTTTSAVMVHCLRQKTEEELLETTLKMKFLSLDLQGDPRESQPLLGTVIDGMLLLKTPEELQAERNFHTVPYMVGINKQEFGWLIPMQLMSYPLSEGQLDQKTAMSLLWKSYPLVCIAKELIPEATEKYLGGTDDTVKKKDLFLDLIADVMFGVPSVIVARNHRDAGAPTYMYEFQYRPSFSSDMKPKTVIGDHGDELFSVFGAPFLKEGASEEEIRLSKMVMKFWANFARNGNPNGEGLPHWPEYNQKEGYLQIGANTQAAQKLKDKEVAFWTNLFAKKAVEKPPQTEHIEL
# Method in brief: (§1)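 Enzyme activity read spectrophotometrically as release of o-nitrophenol from o-nitrophenyl acetate across increasing inhibitor concentrations. Inhibitors were freshly dissolved in DMSO, typically as 10mM stocks. Fractional inhibition was plotted against inhibitor concentration and fitted to a partial-inhibition equation including Ks, α and β. Inhibition mode was chosen by Akaike's information criteria, and Ki was taken from the best-fit model.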
# [2] = target: Acetylcholinesterase (Homo sapiens) (UniProt P22303); experiment: Inhibition of human AchE using acetylthiocholine as substrate by spectrophotometric multiwell plate assay
# [3] = Inhibition of human intestinal CE-mediated O-nitrophenyl acetate hydrolysis by spectrophotometry; method in brief: as §1
# [4] = Inhibition of human intestinal CE-mediated irinotecan hydrolysis
# Method in brief: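 Human intestinal CE (25 U per reaction; 1 U converts 1 nmole o-nitrophenyl acetate/min) with 20µM CPT-11 in 50mM Hepes pH7.4, inhibitor 1nM to 100µM. Incubated 37°C for 5 min, stopped with cold acidified methanol, centrifuged. SN-38 measured by reverse phase HPLC. Fractional inhibition fitted to partial inhibition equation, model chosen by Akaike's criteria, Ki from best fit.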
# Cholinesterase (Homo sapiens), sequence (P06276 whole entry): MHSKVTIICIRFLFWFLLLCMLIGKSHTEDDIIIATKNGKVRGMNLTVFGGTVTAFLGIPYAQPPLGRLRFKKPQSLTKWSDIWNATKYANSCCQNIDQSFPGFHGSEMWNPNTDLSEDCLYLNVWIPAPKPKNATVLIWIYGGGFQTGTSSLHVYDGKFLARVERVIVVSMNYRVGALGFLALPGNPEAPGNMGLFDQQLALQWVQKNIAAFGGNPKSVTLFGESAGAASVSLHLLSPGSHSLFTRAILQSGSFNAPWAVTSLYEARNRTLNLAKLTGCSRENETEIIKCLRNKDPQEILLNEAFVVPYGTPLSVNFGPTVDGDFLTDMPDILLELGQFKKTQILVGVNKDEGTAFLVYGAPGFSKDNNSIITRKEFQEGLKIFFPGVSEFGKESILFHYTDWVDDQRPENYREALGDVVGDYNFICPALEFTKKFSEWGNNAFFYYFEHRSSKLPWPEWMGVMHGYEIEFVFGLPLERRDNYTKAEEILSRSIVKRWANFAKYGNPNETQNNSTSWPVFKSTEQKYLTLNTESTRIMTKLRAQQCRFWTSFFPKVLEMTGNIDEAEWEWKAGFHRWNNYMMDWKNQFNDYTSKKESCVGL
# Acetylcholinesterase (Homo sapiens), sequence (P22303 whole entry): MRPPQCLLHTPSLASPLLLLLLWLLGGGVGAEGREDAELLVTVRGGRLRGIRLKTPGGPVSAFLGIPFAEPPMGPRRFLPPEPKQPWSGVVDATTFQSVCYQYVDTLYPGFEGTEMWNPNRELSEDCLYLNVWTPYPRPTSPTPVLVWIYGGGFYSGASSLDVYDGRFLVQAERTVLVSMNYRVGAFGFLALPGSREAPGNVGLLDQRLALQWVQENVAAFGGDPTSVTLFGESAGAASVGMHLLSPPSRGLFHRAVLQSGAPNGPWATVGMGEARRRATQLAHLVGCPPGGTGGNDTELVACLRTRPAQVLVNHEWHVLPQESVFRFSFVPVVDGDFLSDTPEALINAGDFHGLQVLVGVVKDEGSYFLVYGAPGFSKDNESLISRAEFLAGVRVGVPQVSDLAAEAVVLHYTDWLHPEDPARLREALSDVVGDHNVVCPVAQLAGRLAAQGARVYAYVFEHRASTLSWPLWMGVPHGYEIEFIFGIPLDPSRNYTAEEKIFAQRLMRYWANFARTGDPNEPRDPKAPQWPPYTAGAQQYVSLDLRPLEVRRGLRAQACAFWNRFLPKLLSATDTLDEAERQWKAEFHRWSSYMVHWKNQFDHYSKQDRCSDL
SMILES,Activity [1],Ki (Liver carboxylesterase 1),Activity [2],Ki [3],Ki [4]
Cc1ccc(C(=O)O)cc1S(=O)(=O)Nc1ccc(NS(=O)(=O)c2ccc(F)cc2)cc1,inactive,> 100000 nM,inactive,693 nM,–
O=C(O)c1ccc(S(=O)(=O)Nc2ccc(NS(=O)(=O)c3ccc(F)cc3)cc2)cc1,inactive,> 100000 nM,inactive,> 100000 nM,–
Cc1ccc(S(=O)(=O)Nc2ccc(NS(=O)(=O)c3cc(F)ccc3F)cc2)cc1,inactive,> 100000 nM,inactive,467 nM,–
Cc1c(C)c(NS(=O)(=O)c2ccc(Br)cc2)c(C)c(C)c1NS(=O)(=O)c1ccc(Br)cc1,inactive,> 100000 nM,inactive,3240 nM,> 100000 nM
O=S(=O)(Nc1ccc2c(c1)Cc1cc(NS(=O)(=O)c3cccc(Br)c3)ccc1-2)c1cccc(Br)c1,inactive,> 100000 nM,inactive,21.2 nM,39.7 nM
Cc1ccc(S(=O)(=O)Nc2ccc(NS(=O)(=O)c3ccc(F)cc3F)cc2)cc1,inactive,> 100000 nM,inactive,385 nM,–
O=S(=O)(Nc1cc(Br)c(NS(=O)(=O)c2ccccc2)cc1Br)c1ccccc1,inactive,> 100000 nM,inactive,> 100000 nM,–
O=S(=O)(Nc1ccc(NS(=O)(=O)c2ccc(F)c(F)c2)cc1)c1ccccc1,inactive,> 100000 nM,inactive,488 nM,–
Cc1c(C)c(NS(=O)(=O)c2ccc(Cl)cc2)c(C)c(C)c1NS(=O)(=O)c1ccc(Cl)cc1,inactive,> 100000 nM,inactive,2010 nM,–
O=S(=O)(Nc1ccc(NS(=O)(=O)c2cc(Cl)cc(Cl)c2)cc1)c1cc(Cl)cc(Cl)c1,inactive,> 100000 nM,inactive,385 nM,–
O=S(=O)(Nc1ccc(NS(=O)(=O)c2cccc(Br)c2)cc1)c1cccc(Br)c1,inactive,> 100000 nM,inactive,67 nM,121 nM
O=S(=O)(Nc1ccc2c(c1)Cc1cc(NS(=O)(=O)c3ccc(Cl)cc3)ccc1-2)c1ccc(Cl)cc1,inactive,> 100000 nM,inactive,23.5 nM,37.7 nM
O=S(=O)(Nc1cc(Br)c(NS(=O)(=O)c2ccc(Cl)cc2)cc1Br)c1ccc(Cl)cc1,inactive,> 100000 nM,inactive,> 100000 nM,–
CNC(=O)c1ccc(S(=O)(=O)Nc2ccc(NS(=O)(=O)c3ccc(F)cc3)cc2)cc1,inactive,> 100000 nM,inactive,> 100000 nM,–
O=S(=O)(Nc1c(F)c(F)c(NS(=O)(=O)c2ccc(F)cc2)c(F)c1F)c1ccc(F)cc1,inactive,> 100000 nM,inactive,314 nM,–
O=S(=O)(Nc1ccc(NS(=O)(=O)c2ccc(F)cc2)cc1)c1ccc(F)cc1,inactive,> 100000 nM,inactive,355 nM,79 nM
O=S(=O)(Nc1ccc(NS(=O)(=O)c2ccc(F)c(F)c2)cc1)c1ccc(F)c(F)c1,inactive,> 100000 nM,inactive,160 nM,–
O=S(=O)(Nc1c(Cl)c(Cl)c(NS(=O)(=O)c2ccccc2)c(Cl)c1Cl)c1ccccc1,inactive,–,inactive,451 nM,> 100000 nM
O=S(=O)(Nc1ccc(Oc2ccccc2)cc1)c1ccc(Br)cc1,inactive,–,inactive,165 nM,> 100000 nM
O=S(=O)(Nc1ccc(NS(=O)(=O)c2cc(Cl)ccc2Cl)cc1)c1cc(Cl)ccc1Cl,inactive,> 100000 nM,inactive,119 nM,–
O=S(=O)(Nc1ccc(NS(=O)(=O)c2ccc(Cl)cc2)c2ccccc12)c1ccc(Cl)cc1,inactive,–,inactive,194 nM,> 100000 nM
O=S(=O)(Nc1ccc(NS(=O)(=O)c2ccc3ccccc3c2)cc1)c1ccc2ccccc2c1,inactive,> 100000 nM,inactive,1580 nM,–

SMILES,Activity [1],Ki (Liver carboxylesterase 1),Activity [2],Ki [3],Ki [4]
Cc1c(C)c(NS(=O)(=O)c2cccc(Cl)c2)c(C)c(C)c1NS(=O)(=O)c1cccc(Cl)c1,inactive,> 100000 nM,inactive,2060 nM,–
O=S(=O)(Nc1ccc(NS(=O)(=O)c2ccc(Cl)c(Cl)c2)cc1)c1ccc(Cl)c(Cl)c1,inactive,> 100000 nM,inactive,91.5 nM,–
CCOc1ccc(NS(=O)(=O)c2ccc(Cl)cc2)cc1,inactive,–,inactive,1310 nM,3220 nM
Cc1ccc(S(=O)(=O)Nc2ccc(NS(=O)(=O)c3ccc(F)c(F)c3)cc2)cc1,inactive,> 100000 nM,inactive,194 nM,–
Cc1ccc(S(=O)(=O)Nc2ccc(NS(=O)(=O)c3ccc(Cl)cc3)cc2)cc1,inactive,> 100000 nM,inactive,161 nM,–
CS(=O)(=O)Nc1ccc(SSc2ccc(NS(C)(=O)=O)cc2)cc1,inactive,–,inactive,767 nM,> 100000 nM
O=S(=O)(Nc1ccc(NS(=O)(=O)c2cc(F)cc(F)c2)cc1)c1cc(F)cc(F)c1,inactive,> 100000 nM,inactive,246 nM,–
Cc1cc(NS(=O)(=O)c2ccccc2)ccc1NS(=O)(=O)c1ccccc1,inactive,–,inactive,365 nM,238 nM
O=S(=O)(Nc1cc(Cl)c(NS(=O)(=O)c2ccc(Cl)cc2)cc1Cl)c1ccc(Cl)cc1,inactive,> 100000 nM,inactive,455 nM,–
O=S(=O)(Nc1ccc(NS(=O)(=O)c2ccccc2)c(Cl)c1)c1ccccc1,inactive,> 100000 nM,inactive,696 nM,–
O=S(=O)(Nc1ccc(NS(=O)(=O)c2ccc(Cl)cc2)cc1)c1ccc(F)cc1,inactive,> 100000 nM,inactive,200 nM,–
O=S(=O)(Nc1c(F)c(F)c(NS(=O)(=O)c2ccc(Cl)cc2)c(F)c1F)c1ccc(Cl)cc1,inactive,–,inactive,41.5 nM,110 nM
Cc1c(C)c(NS(=O)(=O)c2cccc(Br)c2)c(C)c(C)c1NS(=O)(=O)c1cccc(Br)c1,inactive,> 100000 nM,inactive,1570 nM,–
O=S(=O)(Nc1ccc(NS(=O)(=O)c2ccc(Cl)cc2)cc1)c1ccc(Cl)cc1,inactive,–,inactive,–,141 nM
O=S(=O)(Nc1ccc(NS(=O)(=O)c2ccccc2F)cc1)c1ccccc1F,inactive,> 100000 nM,inactive,1450 nM,–
COc1ccc(S(=O)(=O)Nc2ccc(NS(=O)(=O)c3ccc(F)cc3)cc2)cc1,inactive,> 100000 nM,inactive,568 nM,–
O=S(=O)(Nc1ccc(NS(=O)(=O)c2cc(Cl)c(Cl)cc2Cl)cc1)c1cc(Cl)c(Cl)cc1Cl,inactive,> 100000 nM,inactive,> 100000 nM,–
Cc1c(C)c(NS(=O)(=O)c2ccc(Cl)c(Cl)c2)c(C)c(C)c1NS(=O)(=O)c1ccc(Cl)c(Cl)c1,inactive,> 100000 nM,inactive,344 nM,–
Cc1ccc(C)c(S(=O)(=O)Nc2ccc(NS(=O)(=O)c3ccc(F)cc3)cc2)c1,inactive,> 100000 nM,inactive,240 nM,–
O=S(=O)(Nc1ccc(NS(=O)(=O)c2cccc(Cl)c2Cl)cc1)c1cccc(Cl)c1Cl,inactive,> 100000 nM,inactive,268 nM,–
Cc1ccc(S(=O)(=O)Nc2ccc(NS(=O)(=O)c3ccc(F)cc3)cc2)cc1,inactive,> 100000 nM,inactive,281 nM,–
